Bioassay records as filed in PubChem.
KCNQ1 inh = human KCNQ1 channel inhibition; P51787; CHO-K1 KCNQ1, FluxOR thallium flux fluorescence; active compounds read high; B-score at 10 µM; 1.3% of 310,000 active; AID 2642;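 active = compounds whose thallium flux B-score, printed positive for inhibition, exceeds three library SD while starting fluorescence stays within three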;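 note: channel opened by potassium depolarization with thallium stimulus after 20 min compound exposure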
hERG rescue = hERG (human) protection from proarrhythmic block; 0.51% of 310,000 active; CHO-hERG, FluxOR thallium flux, dofetilide IC70 present; activation (rescue from dofetilide block), less the hit threshold, % at 10 µM; AID 1511; Q12809;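 active = activation above the mean of controls blocked by dofetilide plus 5 SD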;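 note: thallium influx through hERG after potassium depolarization seen as dye fluorescence rise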
KCNK9 inh = inhibitors of human KCNK9 two-pore domain potassium channel; Q9NPC2; HEK293 KCNK9, FluxOR thallium flux fluorescence; active compounds read low; B-score at 10 µM; 1.2% of 310,000 active;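 active = ratio B-score over 3 SD below the library mean, with starting fluorescence within 5 SD of its mean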;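 note: negative B-score means less thallium flux so channel inhibition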
Target sequence (Q9NPC2 whole entry, looked up, the tested form may be a part): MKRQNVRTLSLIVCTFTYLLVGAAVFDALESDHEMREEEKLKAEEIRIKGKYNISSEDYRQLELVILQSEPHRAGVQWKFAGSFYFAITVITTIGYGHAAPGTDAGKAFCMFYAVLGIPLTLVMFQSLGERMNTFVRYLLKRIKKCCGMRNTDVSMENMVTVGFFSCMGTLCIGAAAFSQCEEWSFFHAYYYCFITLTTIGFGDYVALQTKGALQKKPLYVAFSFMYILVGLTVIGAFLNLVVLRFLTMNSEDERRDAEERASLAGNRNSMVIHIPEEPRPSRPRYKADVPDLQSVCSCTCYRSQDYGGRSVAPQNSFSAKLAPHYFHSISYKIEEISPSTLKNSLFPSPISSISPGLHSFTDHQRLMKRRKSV
Cl transport mod = modulators of human KCC2 chloride dependent transport | KCC2 cells, thallium flux FluoZin-2 fluorescence | Q9H2X9 | 2.2% of 190,000 active | AID 1456 | B-score of Tl+ flux slope (higher = more flux/activation; lower = inhibition) at 10 µM;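 active = thallium flux slope and its plate-corrected score both differing from the plate sample mean at a set confidence after two filtering rounds, in either direction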;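 note: slope of fluorescence scaled to starting intensity during 10 to 20 s after thallium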
KCNQ1 pot = potentiates or activates the human KCNQ1 potassium channel; B-score at 10 µM; CHO-K1 KCNQ1, thallium flux FluxOR fluorescence; active compounds read high; 0.35% of 310,000 active; AID 2648; P51787;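 active = fluorescence ratio B-score, a plate-corrected score, at least three library SD, with initial intensity B-score within 5 SD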
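Test system: CHO-K1 cells stably expressing KCNQ1 / Medium: assay buffer / Also added: depolarizing K+/Tl+ stimulus, K2SO4 and Tl2SO4 each 12.5 mM in 5x stock / Incubation: 90 min dye loading and 20 min compound exposure, both at room temperature / Signal: thallium influx via FluxOR fluorescence, kinetic imaging / Evaluation: B score of baseline-normalized fluorescence ratio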
KCNK3 block = human KCNK3 channel inhibition, primary screen. 0.84% of 340,000 active. O14649. CHO-KCNK3 thallium flux, FluxOR fluorescence; active compounds read low. B-score at 10 µM;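 active = B-score under library mean minus 4 SD, starting fluorescence ratio at most library mean plus 5 SD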;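 note: more negative B-score means stronger inhibition of thallium flux through KCNK3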
KCC2 sec1 = confirmation of human KCC2 transport modulators; shares compounds with Cl transport mod; HEK293-KCC2, thallium flux, FluoZin2 fluorescence; active compounds read high; normalised thallium flux (F/F0 slope) at 10 µM; 15% of 3,700 active; AID 1713;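 active = thallium flux slope above the same plate's solvent-only control mean plus 3 SD; inconclusive = the two replicate wells disagree; inactive = no significant difference from solvent-only control wells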
KCC2 bumet counter = thallium flux despite bumetanide block in KCC2 cells, secondary assay 3; shares compounds with Cl transport mod; HEK293-KCC2 + bumetanide/ouabain, thallium flux FluoZin2; active compounds read high; normalized thallium flux at 10 µM; 49% of 3,700 active; AID 1714;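 active = thallium entry rate above the same plate's blocked-transporter control wells by more than 3 SD; inconclusive = the two repeat wells disagree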;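 note: raw slope of fluorescence over initial fluorescence between 10 and 20 s after thallium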
KCC2 sec2 = KCC2 (human) modulation, second secondary assay. shares compounds with Cl transport mod. HEK293-KCC2, thallium flux FluoZin2 fluorescence; actives lie on both sides; F/F0 rise rate, 10–20 s post-thallium. normalized thallium flux at 10 µM. 23% of 3,700 active. AID 1715;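 active = thallium flux slope more than 3 SD above or below the plate's solvent-only control mean, mostly below; inconclusive = the two repeat wells disagreed; inactive = no significant shift from solvent-only controls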;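 note: raw slope with 0.1% DMSO as baseline and bumetanide as block control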
HEK293 Tl flux = acts in parental HEK cells, KCC2 counter-screen. shares compounds with Cl transport mod. HEK293 parental cells, thallium flux FluoZin2, ouabain; baseline-ratio fluorescence slope, 10–20 s after thallium. thallium flux rate (normalised fluorescence) at 10 µM. 46% of 3,700 active;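 active = thallium flux rate significantly above the same plate's solvent-only control wells, beyond their mean plus 3 SD; inconclusive = the two replicate wells gave conflicting results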
KCC2 ouabain = confirmation of human KCC2 modulators with ouabain. raw Tl+ flux slope (below DMSO = inhibition, above = activation) at 10 µM. HEK293-KCC2, thallium flux FluoZin2 fluorescence; bidirectional: low = inhibitor, high = activator. shares compounds with Cl transport mod. 48% of 3,700 active;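 active = thallium flux slope beyond 3 SD from same-plate DMSO control mean in most replicates, usually higher, sometimes lower; inconclusive = repeat tests gave conflicting results; inactive = no significant difference from controls in most replicates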;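 note: slope of initial-normalized fluorescence between seconds 10 and 20 after thallium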
HEK293 Tl flux2 = counter-screen for KCC2 modulators: effect in parental HEK293 cells. thallium flux slope at 10 µM. thallium flux FluoZin-2 fluorescence slope. 33% of 3,700 active. shares compounds with Cl transport mod. AID 1718;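 active = thallium flux slope above the same plate's solvent-control mean plus 3 SD in both duplicate wells; inconclusive = duplicate wells that disagreed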;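 note: run without ouabain in cells lacking the KCC2 cotransporter; slope of fluorescence scaled to its starting value between 10 and 20 s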
The depositor's hits bear a star; i = inactive; ? = inconclusive; / = no result shown. A selection: hits, their analogues and other compounds. The true share with any hit is near 4.1%.

SMILES	KCNQ1 inh	hERG rescue	KCNK9 inh	Cl transport mod	KCNQ1 pot	KCNK3 block	KCC2 sec1	KCC2 bumet counter	KCC2 sec2	HEK293 Tl flux	KCC2 ouabain	HEK293 Tl flux2
NC(=O)CSc1nc2c(c(=O)n1-c1ccccc1)C1(CCCCC1)Cc1ccccc1-2	i	-3.1	i	0.578	i	i	/	/	/	/	/	/
CCn1c(C)c(C(C)=O)c(N2CCN(c3ccccc3)CC2)nc1=S	i	-8.3	i	/	i	i	/	/	/	/	/	/
O=C(NCc1cccs1)Nc1ccc(Cl)cc1	i	1.2	i	0.00819	i	i	/	/	/	/	/	/
Cc1cc(C(=O)N2CCN(C(c3ccccc3)c3ccccc3)CC2)on1	i	-10.6	i	-0.708	i	i	/	/	/	/	/	/
C/C(=C\C(=O)c1ccc(Cl)s1)N(C)C	i	-1.3	i	3.78*	i	i	0.0109	0.0143*	0.0364	?	?	0.0107
COCCN(CCOC)C(=O)c1ccc(SCc2ccc(C)cc2)c([N+](=O)[O-])c1	i	-12.3	i	-4.36*	i	i	0.00636	0.00547	0.0285	0.00591	0.0153*	0.01
CC(C1=C(CCN(C)C)Cc2ccccc21)c1ccccn1 (configuration not stated)	/	/	/	/	/	i	/	/	/	/	/	/
Cc1ccc(C)c(NC(=S)N/N=C/C(C)c2ccccc2)c1 (configuration not stated)	i	-15.7	i	25.3*	i	i	0.0114	0.0244*	0.033	?	?	0.00835
CCCn1c(N)c(N(CCOC)C(=O)c2cc3c(s2)CCCCC3)c(=O)[nH]c1=O	i	-12.3	i	/	i	i	/	/	/	/	/	/
c1coc(CNc2c3c(nc4ncnn24)CCCC3)c1	i	-6.5	i	4.99*	i	i	0.00666	0.00424	0.0273	0.00715	0.0178	0.00929
Cc1occc1-c1nnc(SCC(=O)N2CCOCC2)n1Cc1ccco1	i	0.4	i	6.41*	i	i	0.00924	0.00619	0.0355	0.00797	0.0218	0.0104
COc1ccccc1NS(=O)(=O)c1cccc(C(=O)NCC(c2cccs2)N(C)C)c1 (configuration not stated)	/	/	/	/	/	i	/	/	/	/	/	/
C/C(N)=C(/C#N)C(=O)CSc1nnc(SCc2ccc(Cl)cc2)s1	i	-2.9	i	/	i	i	0.00697	0.00709	0.0318	0.00415	?	0.0118
C/C(=N\NC(=O)c1cc(Br)ccc1O)c1cccs1	i	2.3	i	15*	i	i	0.00867	0.031*	0.0431*	0.0304*	0.0369*	0.0335*
CC(OC(=O)CCN=C1NS(=O)(=O)c2ccccc21)C(=O)Nc1ccc(N(C)C)cc1 (configuration not stated)	i	-0.9	i	/	i	i	/	/	/	/	/	/
S=C(NCCCc1ccccc1)Nc1ccc(Cl)cc1	i	-13.3	i	-3.74*	i	i	0.00713	0.0055	0.029	0.00732	0.0316*	0.00994
